Published values gathered from unrelated publications.
Lines come from different studies, so protocols differ.
Target: Dual specificity protein kinase CLK1 (CLK1, Homo sapiens, UniProt P49759)

SMILES	assay	setting	quantity	value
COc1ccc2oc(-c3ccc4nc(N)oc4c3)c/c(=N\c3ccccc3NC(=O)CCN)c2c1	binding	1 µM	remaining binding	94%
CN1CCN(C(=O)c2ccc(NC(=O)Nc3ccc(N(C)c4ccnc(Nc5ccc(CS(C)(=O)=O)cc5)n4)cc3)cc2)CC1	binding, competition with immobilised ligand	1 µM	remaining binding	84%
Cc1cc(O)c(-c2ccc([C@@H](C)CN(C)C)cc2)c2c1[nH]c(=O)c1sccc12	enzyme activity, inhibitor	0.1 µM	inhibition	-7.55%
C#Cc1cc(-c2cc(Nc3nc(N[C@@H](C)c4ccc(F)cn4)ncc3Cl)n[nH]2)ccc1C=O	enzyme activity, inhibitor	0.2 µM	inhibition	34.2%
CCCCC(=O)Nc1ccc(-c2ccc3ncn(CCC)c(=O)c3c2)cn1	binding, competition with immobilised ligand	0.5 µM	remaining binding	79%
C=CC(=O)N1CCC[C@@H](n2nc(-c3ccc(Oc4ccccc4)cc3)c3c(N)ncnc32)C1	enzyme activity, inhibitor	1 µM	inhibition	23%
C1=C/COCc2cc(ccc2OCCN2CCCC2)Nc2nccc(n2)-c2cccc(c2)COC/1	binding	0.1 µM	remaining binding	27%
Cc1ccc(NC(=O)c2ccnc(C(F)(F)F)c2)cc1-c1cc(OCCO)nc(N2CCOCC2)c1	binding, competition with immobilised ligand	1 µM	remaining binding	92%
C=CC(=O)N1CCC([C@@H]2CCNc3c(C(N)=O)c(-c4ccc(Oc5ccccc5)cc4)nn32)CC1	enzyme activity, inhibitor	1 µM	inhibition	19%
